# Published values collected from several papers.
# Each line is one published result; the experiments were not run side by side.
# Cell line: A549
# Effect on: cell growth or viability
SMILES,technique,time,IC50
CC(C)[C@@H]1NC(=O)[C@@H](CCCNC(=N)N)NC(=O)[C@H]([C@@H](C)O)NC(=O)[C@@H](CCCNC(=N)N)NC(=O)[C@H](Cc2ccccc2)NC(=O)[C@@H](Cc2ccccc2)NC1=O,ATP luminescence,,61.7 µM
COC(=O)c1cc(C(C)=NNc2nc(-c3ccc(S(=O)(=O)F)cc3)cs2)ccc1O,MTT,96 h,65 µM
CC(C)[C@@H]1NC(=O)[C@@H](CCCNC(=N)N)NC(=O)[C@H]([C@@H](C)O)NC(=O)[C@@H](CCN)NC(=O)[C@H](Cc2ccccc2)NC(=O)[C@@H](Cc2ccccc2)NC1=O,ATP luminescence,,> 100 µM
CC(C)C[C@H](NC(=O)[C@H](CC(C)C)NC(=O)[C@H](CCCCN)NC(=O)[C@H](CCCCN)NC(=O)[C@H](Cc1ccccc1)NC(=O)[C@H](CC(C)C)NC(=O)[C@H](CCCCN)NC(=O)[C@H](CCCCN)NC(=O)[C@H](CC(C)C)NC(=O)[C@H](CC(C)C)NC(=O)[C@H](CCCCN)NC(=O)[C@@H](N)CCCNC(=N)N)C(=O)N[C@@H](CCCCN)C(N)=O,MTT,24 h,20 µM
N.N.[Cl][Pt][Cl],MTT,48 h,5.55 µM
CC(C)[C@H](NC(=O)[C@H](Cc1c[nH]cn1)NC(=O)[C@H](Cc1c[nH]c2ccccc12)NC(=O)[C@H](Cc1c[nH]cn1)NC(=O)[C@H](C)NC(=O)[C@H](CCCCN)NC(=O)[C@H](Cc1c[nH]c2ccccc12)NC(=O)[C@H](Cc1c[nH]c2ccccc12)NC(=O)[C@H](CCCNC(=N)N)NC(=O)[C@H](Cc1c[nH]c2ccccc12)NC(=O)[C@H](CCCNC(=N)N)NC(=O)[C@@H](N)CCCNC(=N)N)C(=O)N[C@@H](Cc1c[nH]c2ccccc12)C(N)=O,MTT,24 h,240 µM
CC[C@@]1(O)C(=O)OCc2c1cc1n(c2=O)Cc2cc3ccccc3nc2-1,SRB,48 h,0.06 µM
CC(C)C[C@H](NC(=O)[C@@H]1CCCN1C(=O)[C@H](Cc1ccc(O)cc1)NC(=O)[C@H](CCCCN)NC(=O)[C@H](CCCCN)NC(=O)[C@H](CS)NC(=O)[C@H](CC(C)C)NC(=O)[C@H](CCCCN)NC(=O)[C@H](CCCCN)NC(=O)[C@H](Cc1ccccc1)NC(=O)[C@H](CC(C)C)NC(=O)[C@H](CCCCN)NC(=O)[C@@H](N)CCCNC(=N)N)C(N)=O,MTT,24 h,258 µM
CC1=CC(=O)c2c(O)cccc2C1=O,MTT,,13.6 µM
N.N.O=C([O-])C1(C(=O)[O-])CCC1.[Pt+2],MTT,48 h,197 µM
CC[C@H](C)[C@H](NC(=O)[C@H](CC(C)C)NC(=O)[C@H](CCCCN)NC(=O)[C@H](CCCCN)NC(=O)[C@H](CC(C)C)NC(=O)[C@H](CCCNC(=N)N)NC(=O)[C@H](CCCCN)NC(=O)[C@@H](N)CC(C)C)C(=O)N[C@@H](CCCCN)C(=O)N[C@@H](CCCCN)C(=O)N[C@@H](CC(C)C)C(=O)N[C@@H](CCCNC(=N)N)C(=O)N[C@@H](CCCCN)C(N)=O,MTT,24 h,100 µM
O=C1c2ccccc2-c2c3c(cc4ccnc1c24)OCO3,MTT,75 h,19.8 µM
